Results taken from ChEMBL document CHEMBL5365494, “Bis-6-amidino-benzothiazole Derivative that Cures Experimental Stage 1 African Trypanosomiasis with a Single Dose” (J Med Chem, 2023).
Activity calls are given as the source filed them. The rule behind the calls is not given here.

Tests used:
Plasmodium falciparum = assay: Antiplasmodial activity against Plasmodium falciparum 3D7 infected in human erythrocytes assessed as inhibition of asexual parasite development measured after 96 hrs by fluorescence based assay; type: functional, organism-based; settings: 3D7, Erythrocyte
In short: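 3D7 asexual parasites in human erythrocytes (RPMI 1640, 0.5% Albumax II, 50 μM hypoxanthine, 2 mM L-glutamine, 5% CO2), 2% parasitemia/1% hematocrit; compound in DMSO dilutions, 96 h at 37 °C. Freeze-thaw, SYBR green lysis buffer, 1 h, fluorescence ex 485/em 535 nm. Normalized to DMSO and 1 μM dihydroartemisinin; EC50 from triplicate independent dose-response curves.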

[1] = Toxicity in BALB/c mouse infected with bioluminescent Trypanosoma brucei brucei GVR35-VSL2 expressing red-shifted luciferase assessed as piloerection in animal at 0.25 to 20 mg/kg, ip administered once daily for 4 days; type: organism-based; settings: in vivo, 96 h, dose 0.25-20 mg/kg, time 4 day
In short: (§1)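 Infected BALB/c mice (bioluminescent T. brucei, 30,000 parasites) dosed i.p. or orally once daily for 4 days starting day 4 post-infection; observed for piloerection, hunching, shaking, lack of activity and body weight change.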

[2] = Toxicity in BALB/c mouse infected with bioluminescent Trypanosoma brucei brucei GVR35-VSL2 expressing red-shifted luciferase assessed as lack of activity in animal at 20 mg/kg, po administered once daily for 4 days; type: organism-based; settings: in vivo, 96 h, time 4 day; in short: as §1
[3] = Drug localization in endosome of Trypanosoma brucei bloodstream form at 10 ug/ml measured after 6 hrs in presence of bafilomycin Al by TbCatL antibody based immunofluorescence microscopy; type: ADME, subcellular; settings: dose 10 µg/ml
In short: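 Parasites exposed to compound 10 μg mL⁻¹ for 6 h, with or without BafA1 8 nM; fixed 4% PFA, permeabilized 0.1% Triton X-100, blocked 1% BSA, rabbit anti-TbCatL 1:200 overnight at 4 °C, then Alexa 488 anti-rabbit 2 μg mL⁻¹ 1 h at 37 °C; fluorescence microscopy.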

[4] = Drug localization in lysosomes of Trypanosoma brucei bloodstream form assessed as colocalization at 10 ug/ml incubated upto 180 mins by LysoTrack dye based fluorescence microscopy; type: ADME, subcellular, Lysosome; settings: 3 h, dose 10 µg/ml
In short: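 Parasites pre-loaded with 100 nM LysoTracker for 45 min, washed, then exposed to compound 10 μg mL⁻¹; aliquots fixed in 4% PFA at each timepoint, DAPI-mounted, imaged by fluorescence microscopy.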

[5] = Toxicity in BALB/c mouse infected with bioluminescent Trypanosoma brucei brucei GVR35-VSL2 expressing red-shifted luciferase assessed as hunching in animal at 0.25 to 20 mg/kg, ip administered once daily for 4 days; type: organism-based; settings: in vivo, 96 h, dose 0.25-20 mg/kg, time 4 day; in short: as §1
[6] = Metabolic stability in mouse liver microsomes assessed as half life at 1 uM measured upto 60 mins in presence of NADPH by LC-MS/MS analysis; type: ADME, Microsome; settings: 1 h
Trypanosoma brucei = assay: Antitrypanosomal activity against blood stream form of Trypanosoma brucei 221a variant assessed as parasite growth inhibition at 0.3 nM preincubated for 24 hrs followed by subculturing with fresh medium with compounds and measured after 6 days by resazurin dye based fluorescence analysis; type: functional, organism-based; settings: time 7.0 day
In short: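 Bloodstream-form T. brucei seeded in flasks at 10^5 mL^-1 with a range of compound concentrations. Every 24 h parasites were sub-cultured back to 10^5 mL^-1 in continued compound presence, through day 10. Growth reported as cumulative parasite number. In a washout arm, parasites were exposed for 3 days, moved to compound-free medium and followed for 12 days.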

[7] = Drug localization in nucleus of Trypanosoma brucei bloodstream form at 10 ug/ml measured for 180 mins by fluorescence microscopy; type: ADME, subcellular; settings: 3 h, dose 10 µg/ml
In short: (§2)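 Bloodstream-form T. brucei incubated with compound 10 μg mL⁻¹ for 60 or 180 min or 24 h; fixed in 4% PFA, mounted with DAPI, imaged by fluorescence microscopy (ex 550/em 585 nm).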

[8] = Cytotoxicity against rat L6 cells assessed as cell growth inhibition incubated for 6 days by resazurin dye based assay; type: toxicity
In short: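 Rat L6 myoblasts seeded at 1×10⁴ mL⁻¹ in RPMI-1640 with a range of compound concentrations, 6 days at 37 °C; resazurin added, 6 h further, fluorescence ex 545/em 590 nm.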

[9] = system: Trypanosoma brucei brucei; assay: Antitrypanosomal activity against stage-1 bioluminescent Trypanosoma brucei brucei GVR35-VSL2 expressing red-shifted luciferase infected in BALB/c mouse assessed as reduction in parasite growth by measuring curation rate at 20 mg/kg, po administered once daily for 4 days starting from 4 days post infection by luciferase based bioluminescence assay relative to control; type: functional; set-up: scale not given: the % may be the effect or the level left; settings: time 4 day
In short: (§3)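 BALB/c mice infected with 30,000 bioluminescent bloodstream-form T. brucei; dosing i.p. or oral from 4 days post-infection, single or once daily for 4 days. Monitored by in vivo imaging after i.p. d-luciferin 150 mg kg⁻¹ under isoflurane, with total body flux from dorsal plus ventral images. Cure required negativity by both in vivo and ex vivo imaging.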

[10] = Apparent permeability across apical to basolateral side in MDCK-MDR1 cells at 10 uM measured for 60 mins by LC-MS/MS analysis; type: ADME, cell-based, Canis lupus familiaris; settings: dog
In short: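 MDCKII-hMDR1 monolayers on inserts, compound 10 μM (1% DMSO) in duplicate, 60 min at 37 °C, bidirectional, with and without elacridar 2 μM. Amprenavir as P-gp control, Lucifer yellow for monolayer integrity; compound quantified by LC–MS/MS.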

[11] = Toxicity in BALB/c mouse infected with bioluminescent Trypanosoma brucei brucei GVR35-VSL2 expressing red-shifted luciferase assessed as piloerection in animal at 20 mg/kg, po administered once daily for 4 days; type: organism-based; settings: in vivo, 96 h, time 4 day; in short: as §1
[12] = Drug localization in kinetoplast of Trypanosoma brucei bloodstream form at 10 ug/ml measured for 180 mins by fluorescence microscopy; type: ADME, subcellular; settings: 3 h, dose 10 µg/ml; in short: as §2
[13] = system: Trypanosoma brucei brucei; assay: Antitrypanosomal activity against stage-1 bioluminescent Trypanosoma brucei brucei GVR35-VSL2 expressing red-shifted luciferase infected in BALB/c mouse assessed as reduction in parasite growth at 2 mg/kg, ip administered as single dose for 1 day starting from 4 days post infection by luciferase based bioluminescence assay; type: functional, organism-based; in short: as §3
[14] = Toxicity in BALB/c mouse infected with bioluminescent Trypanosoma brucei brucei GVR35-VSL2 expressing red-shifted luciferase assessed as lack of activity in animal at 0.25 to 20 mg/kg, ip administered once daily for 4 days; type: organism-based; settings: in vivo, 96 h, dose 0.25-20 mg/kg, time 4 day; in short: as §1

CS(=O)(=O)O.CS(=O)(=O)O.N=C(N)c1ccc2nc(C3CCC(c4nc5ccc(C(=N)N)cc5s4)CC3)sc2c1 (stereo unspecified)
EC50 (Plasmodium falciparum): 0.0253 µM | Activity [1]: Non-Toxic | Activity [2]: Non-Toxic | Drug uptake [3]: Not Active | Drug uptake [4]: Active | Activity [5]: Non-Toxic | t1/2 [6]: > 1 h | Activity (Trypanosoma brucei): Active | Drug uptake [7]: Not Active | EC50 at 6 days [8]: 13.4 µM | Activity [9]: 20% | Papp A→B at 1 h, 10 µM [10]: < 0.1 ×10⁻⁶ cm/s | Activity [11]: Non-Toxic | Drug uptake [12]: Not Active | Activity [13]: inactive | Activity [14]: Non-Toxic
